Source: PubChem BioAssay
In the library only some 2.8% were active in any assay of this set; here they are far more common.
HTR2A ag – activates the mouse 5-HT2A serotonin receptor; AID 624169; CHO-K1 mHTR2A beta-arrestin complementation, luminescence; percent of 30 µM serotonin response; 0.66% of 360,000 active; activation, % at 7.6 µM; P35363;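 active = activation above a run cutoff, the mean activation of all tested compounds plus 3 SD, cut at about 14% in these data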
MC4R barr agon – agonists of human melanocortin 4 receptor (MC4R) beta-arrestin; P32245; U2OS MC4R beta-arrestin complementation, luminescence; percent of melanotan II response, DMSO zero; activation, % at 8.9 µM; 0.98% of 360,000 active;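 active = activation above a per-plate cutoff, the mean activation of sample wells on that plate plus 3 SD, cut at about 8% in these data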
Target sequence (P32245 whole entry, looked up): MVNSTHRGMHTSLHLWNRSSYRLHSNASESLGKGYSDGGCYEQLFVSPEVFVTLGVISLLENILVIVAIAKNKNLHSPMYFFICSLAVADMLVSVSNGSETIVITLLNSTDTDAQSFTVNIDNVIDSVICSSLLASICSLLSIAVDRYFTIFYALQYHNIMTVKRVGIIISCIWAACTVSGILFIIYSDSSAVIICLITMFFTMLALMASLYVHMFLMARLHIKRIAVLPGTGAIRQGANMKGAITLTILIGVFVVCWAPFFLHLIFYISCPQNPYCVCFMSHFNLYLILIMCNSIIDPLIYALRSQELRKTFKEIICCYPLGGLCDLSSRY
EBI2 block – antagonists of human EBI2 receptor | P32249 | EBI2 beta-arrestin recruitment, luminescence, 7a,25-OHC stimulated | inhibition, % at 5 µM | 0.81% of 360,000 active; in the data active = inhibition above about 38%;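 note: enzyme fragment complementation signal reports receptor beta-arrestin coupling in cells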
Target sequence (P32249 whole entry, looked up, the tested form may be a part): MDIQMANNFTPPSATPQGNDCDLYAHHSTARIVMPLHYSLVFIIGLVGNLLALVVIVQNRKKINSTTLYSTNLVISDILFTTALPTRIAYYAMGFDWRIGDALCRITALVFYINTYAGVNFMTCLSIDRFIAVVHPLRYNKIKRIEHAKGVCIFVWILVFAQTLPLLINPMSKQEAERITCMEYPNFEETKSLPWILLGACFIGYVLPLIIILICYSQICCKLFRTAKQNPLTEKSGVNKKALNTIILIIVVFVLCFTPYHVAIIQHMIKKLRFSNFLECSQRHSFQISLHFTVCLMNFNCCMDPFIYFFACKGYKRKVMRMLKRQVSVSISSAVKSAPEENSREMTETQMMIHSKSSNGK
MC4R antagonist – blocks human MC4R cAMP signaling; P32245; MC4R-expressing cells, MTII-stimulated cAMP, LANCE TR-FRET; inhibition, % at 6.5 µM; 0.48% of 360,000 active;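 active = inhibition above its plate's cutoff, the mean of tested wells on that plate plus 3 SD, cut at about 29% in these data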
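Material – human MC4R-expressing U2OS cells · Repeats – no replicates · Detection – TR-FRET with Eu-cAMP and labeled anti-cAMP, 671 nm · Times – compound 30 min, challenge 1 h, detection 1 h · Compound – single nominal compound dose of 6.5 µM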
EBI2 antag conf – EBI2 (human) antagonism, single concentration confirmation. AID 651997. shares compounds with EBI2 block. inhibition, % at 5 µM. 29% of 2,400 active. EBI2 beta-arrestin luminescence, 7a,25-OHC antagonism;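 active = inhibition of at least 50%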
EBI2 ag – activates EBI2, counter-screen for EBI2 antagonists; AID 652000; shares compounds with EBI2 block; EBI2-expressing cells, agonist mode, luminescence, 60 min; 0% vehicle, 100% 7α,25-dihydroxycholesterol control; 2,400 tested, under 10 active; activation, % at 5 µM;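 active = activation of at least 50%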
bGal counter – beta-galactosidase inhibition counter-screen. shares compounds with EBI2 block. purified beta-galactosidase, luminescent Galacton Star, 15 min. inhibition, % at 5 µM. 1% of 2,400 active. AID 652176;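 active = replicate-average signal at least 3 plate SD below neutral wells, shown as high inhibition, flagging enzyme-inhibiting false positives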;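 note: higher means stronger loss of beta-gal luminescence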
Hits are given with their value; 0 = inactive; - = no result shown.

SMILES | HTR2A ag | MC4R barr agon | EBI2 block | MC4R antagonist | EBI2 antag conf | EBI2 ag | bGal counter
Clc1ccc2nc(C(Cl)(Cl)Cl)[nH]c2c1 | 0 | 0 | 0 | 0 | - | - | -
O=C(NCc1ccc(F)cc1)C1CCCN(C(=O)Nc2ccccc2)C1 (configuration not stated) | 0 | 0 | 50 | 0 | 0 | 0 | 0
CN(C)S(=O)(=O)c1ccc(C(=O)NCC(=O)N/N=C/c2ccccc2Cl)cc1 | 0 | 0 | 72 | 0 | 0 | 0 | 0
CCc1ccccc1NC(=O)CN(C)C(=O)c1cccc(S(=O)(=O)N2CCCCCC2)c1 | 0 | 0 | 0 | 0 | - | - | -
O=C1CCN(Cc2ccccc2)C=C1c1ccc2ccccc2c1 | 0 | 0 | 89.6 | 0 | 65.4 | 0 | 0
C=CCN1C(=O)/C(=C2/Sc3ccc(OC)cc3N2C)SC1=Nc1ccccc1 | 0 | 0 | 0 | 0 | - | - | -
O=C(COc1ccccc1)N1CCN(C(=O)c2cccs2)CC1 | 0 | 0 | 0 | 0 | - | - | -
CSc1ccc(C2=CC(=O)C[C@H](c3ccc4c(c3)OCO4)C2)cc1 | 0 | 0 | 41 | 0 | 0 | 0 | 0
COCCCn1c(SCC(=O)O)nc2cc(OC)c(OC)cc2c1=N | 0 | 0 | 0 | 0 | - | - | -
O=C(NCc1ccccc1)C1CCC(CNc2c(N3CCCCC3)c(=O)c2=O)CC1 (configuration not stated) | 0 | 0 | 0 | 0 | - | - | -
O=C(NN=Cc1c[nH]c2ccccc12)NN=Cc1c[nH]c2ccccc12 | 0 | 0 | 74.2 | 0 | 62.0 | 0 | 0
COc1ccc([C@H]2CC(=O)C=C(c3cc(Cl)cc(Cl)c3)C2)cc1 | 0 | 0 | 46 | 0 | 0 | 0 | 0
COc1ccc(S(=O)(=O)NCC(c2cccnc2)N2CCN(Cc3ccccc3)CC2)cc1 (configuration not stated) | 0 | 0 | 0 | 0 | - | - | -
Cc1ccccc1Cn1nnc(C(=O)Nc2cccc(C)c2C)c1N | 0 | 0 | 43 | 0 | 0 | 0 | 0
O=C(c1cc2c(ccc3ccccc32)o1)N1CCN(c2ncc(C(F)(F)F)cc2Cl)CC1 | 0 | 0 | 90.7 | 0 | 78.8 | 0 | 0
COc1ccc(C(=O)NNC(=O)CSc2nnc(-c3ccc(O)cc3)n2C)cc1 | 0 | 0 | 69 | 0 | 0 | 0 | 0
OCc1ccccc1-c1ccc2nccn2c1 | 0 | 0 | 0 | 0 | - | - | -
Cc1nc(C)c(-c2csc(Nc3ccc(F)cc3)n2)s1 | 0 | 0 | 46 | 0 | 52 | 0 | 0
O=C(Nc1ccc2c(c1)OCO2)N1CCN(S(=O)(=O)c2ccc(Cl)cc2)CC1 | 0 | 0 | 48 | 0 | 0 | 0 | 0
O=C(c1cc2cc(Cl)ccc2[nH]1)N1CCN(c2ccccn2)CC1 | 0 | 0 | 80.1 | 0 | 67.0 | 0 | 0
COc1cccc(OCC(O)CN2CCN(C(c3ccccc3)c3ccccc3)CC2)c1 (configuration not stated) | 0 | 0 | 38 | 0 | 0 | 0 | 0
Cc1ccc(-c2nnc(SCC(=O)NNC(=O)COc3ccccc3C)n2C)cc1 | 0 | 0 | 53 | 0 | 0 | 0 | 0
COc1ccc(S(=O)(=O)N2CCCC2CNC(=O)c2cccc(OC)c2)cc1 (configuration not stated) | 0 | 0 | 0 | 0 | - | - | -
CCOC(=O)C1CCN(C(=O)COc2ccc(Br)cc2)CC1 | 0 | 0 | 74.6 | 0 | 66.7 | 0 | 0
O=S(=O)(CC(O)COc1ccc(Br)cc1)c1ccccc1 (configuration not stated) | 0 | 0 | 45 | 0 | 0 | 0 | 0
SMILES | HTR2A ag | MC4R barr agon | EBI2 block | MC4R antagonist | EBI2 antag conf | EBI2 ag | bGal counter
O=[N+]([O-])C1=CC=C2C(=NC3(CCCCC3)N2O)C1=NC1CCCCC1 | 0 | 0 | 48.1 | 0 | 0 | 0 | 0
OC(COc1ccc(Br)cc1)CN1CCC(Cc2ccccc2)CC1 (configuration not stated) | 0 | 0 | 61.1 | 0 | 0 | 0 | 0
Cc1cc(C)c(C#N)c(SCc2[nH]nc3c2C(c2ccc(F)cc2)C(C#N)=C(N)O3)n1 (configuration not stated) | 0 | 0 | 84 | 0 | 57 | 0 | 0
Cc1cc(N2CCN(c3nc(-c4ccccc4)cs3)CC2)c2ccccc2n1 | 0 | 0 | 55 | 0 | 0 | 0 | 0
O=C(COc1ccccc1)N1CCN(C(=O)c2cccc(F)c2)CC1 | 0 | 0 | 0 | 0 | - | - | -
Cc1ccc(-c2nnc(SCC(=O)NNC(=O)COc3cccc(C)c3)n2C)cc1 | 0 | 0 | 45 | 0 | 0 | 0 | 0
O=C(COC(=O)/C=C/c1ccc(Cl)cc1)NCCN1C(=O)CSC1=O | 0 | 0 | 46 | 0 | 0 | 0 | 0
Brc1ccccc1/C=N/Nc1ccc2ccccc2n1 | 0 | 0 | 0 | 0 | - | - | -
C[C@H](CO)N1C[C@H](C)[C@H](CN(C)S(C)(=O)=O)Oc2c(cccc2N(C)C)C1=O | 0 | 0 | 0 | 0 | - | - | -
O=C1C=C(c2cc(Cl)cc(Cl)c2)C[C@@H](c2ccc(F)cc2)C1 | 0 | 0 | 48 | 0 | 0 | 0 | 0
Cc1ccc(S(=O)(=O)N2CCC(C(=O)OCC(=O)N3CCc4ccccc43)CC2)cc1 | 0 | 0 | 0 | 0 | - | - | -
CCOC(=O)N1CCN(C(=O)COc2ccc(Br)cc2Cl)CC1 | 0 | 0 | 61.9 | 0 | 0 | 0 | 0
O=C(Nc1cccc2c(=O)[nH][nH]c(=O)c12)c1ccc([N+](=O)[O-])cc1 | 0 | - | 0 | - | - | - | -
O=C(O)C=Cc1c[nH]c2nccnc12 | 0 | 0 | 0 | 0 | - | - | -
Cc1ccc(C(C)C)c(OCc2ccc(C(=O)N/N=C/c3ccc(O)cc3O)cc2)c1 | 0 | 0 | 0 | 0 | - | - | -
O=C(NCCOC(=O)Nc1cccc2ccccc12)OCc1ccccc1 | 0 | 0 | 0 | 0 | - | - | -
O=C(OCc1cc(=O)n2c(n1)sc1ccccc12)c1cccc(O)c1 | 0 | 0 | 0 | 0 | - | - | -
CC(c1ccccc1)N(C)CC(=O)NC(=O)NCCC1=CCCCC1 (configuration not stated) | 0 | 0 | 0 | 0 | - | - | -
OC(c1ccccc1)(c1nc(-c2ccc(Cl)cc2)cs1)C(F)(F)F (configuration not stated) | 0 | 0 | 0 | 0 | - | - | -
CCCN(C)C1CN(Cc2cn(Cc3ccc(OC)cc3)nn2)S(=O)(=O)C1 (configuration not stated) | 0 | - | 0 | - | - | - | -
C/C(=N\NC(=O)c1cc2ccccc2cc1O)c1ccccn1 | 0 | 0 | 50.5 | 0 | 75.5 | 0 | 0
O=C(c1cc2cc(Cl)ccc2o1)N1CCCCCC1 | 0 | 0 | 46.9 | 0 | 0 | 0 | 0
COc1ccc(-c2noc(N3CCC(C(=O)Nc4ccccc4Cl)CC3)n2)cc1 | 0 | 0 | 0 | 0 | - | - | -
O=C(CSc1nc2cc([N+](=O)[O-])ccc2n1-c1ccccc1)NCc1ccc2c(c1)OCO2 | 0 | 0 | 55 | 0 | 0 | 0 | 0
